Assays:
Influenza A virus [1] = assay: Antiviral activity against Influenza A virus A/Virginia/ATCC3/2009(H1N1pdm) infected in MDCK cells after 3 days by MTS assay; format: functional, organism-based, Influenza A virus (A/Virginia/03/2009(H1N1)); conditions: 72 h
Outline: (§1)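 Semi-confluent MDCK cells were infected at an MOI of 0.0004 PFU/cell in Ultra-MDCK infection medium with 2 μg/mL TPCK-trypsin, together with compounds. After 3 days at 35 °C, CPE was scored by microscopy and confirmed by MTS formazan viability. EC50 is the concentration giving 50% inhibition of virus-induced CPE. Values are means of two to five independent tests.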

[2] = (§2) Cytotoxicity against MDCK cells assessed as reduction in cell viability after 3 days by MTS assay; format: cell-based, Canis lupus familiaris; conditions: dog, MDCK cells
Influenza A virus [3] = assay: Antiviral activity against Influenza A virus A/Virginia/ATCC3/2009(H1N1pdm) infected in MDCK cells assessed as reduction in virus-induced cytopathic effect after 3 days by microscopic method; format: functional, organism-based, Influenza A virus (A/Virginia/03/2009(H1N1)); conditions: 72 h; outline: as §1
[4] = Cytotoxicity against MDCK cells assessed as alteration in cell morphology after 3 days by microscopic method; format: cell-based, Canis lupus familiaris; conditions: dog
Outline: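 Mock-infected MDCK cells were treated with compounds in parallel with the antiviral assay, 3 days at 35 °C. MCC is the concentration causing minimal change in cell morphology by microscopy. CC50 is the 50% cytotoxic concentration by MTS formazan viability assay.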

Influenza A virus [5] = assay: Antiviral activity against Influenza A virus A/PR/8/34(H1N1) infected in MDCK cells assessed as reduction in virus-induced cytopathic effect after 3 days by microscopic method; format: functional, organism-based, A/Puerto Rico/8/1934(H1N1); conditions: Influenza A virus, A/Puerto Rico/8/1934(H1N1), MDCK, 72 h; outline: as §1
H3N2 subtype [6] = assay: Antiviral activity against Influenza A virus A/HK/7/87(H3N2) infected in MDCK cells assessed as reduction in virus-induced cytopathic effect after 3 days by microscopic method; format: functional, organism-based; conditions: A/Hong Kong/7/1987(H3N2), 72 h; outline: as §1
Influenza B virus [7] = assay: Antiviral activity against Influenza B virus B/HK/05/72 infected in MDCK cells assessed as reduction in virus-induced cytopathic effect after 3 days by microscopic method; format: functional, organism-based; conditions: B/Hong Kong/05/1972, MDCK, 72 h; outline: as §1
Influenza A virus [8] = assay: Antiviral activity against Influenza A virus A/PR/8/34(H1N1) infected in MDCK cells after 3 days by MTS assay; format: functional, organism-based, A/Puerto Rico/8/1934(H1N1); conditions: Influenza A virus, A/Puerto Rico/8/1934(H1N1), MDCK, 72 h; outline: as §1
H3N2 subtype [9] = assay: Antiviral activity against Influenza A virus A/HK/7/87(H3N2) infected in MDCK cells after 3 days by MTS assay; format: functional, organism-based; conditions: A/Hong Kong/7/1987(H3N2), 72 h; outline: as §1
Influenza B virus [10] = assay: Antiviral activity against Influenza B virus B/HK/05/72 infected in MDCK cells after 3 days by MTS assay; format: functional, organism-based; conditions: B/Hong Kong/05/1972, MDCK, 72 h; outline: as §1
Influenza B virus [11] = assay: Antiviral activity against Influenza B virus B/Ned/537/05 infected in MDCK cells after 3 days by MTS assay; format: functional, organism-based; conditions: B/Ned/537/05, MDCK, 72 h
Outline: (§3)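 Semi-confluent MDCK cells were infected at an MOI of 0.0004 PFU/cell in Ultra-MDCK infection medium with 2 μg/mL TPCK-trypsin, together with compounds. After 3 days at 35 °C, CPE was scored by microscopy and confirmed by MTS formazan viability. Values are means of two to five independent tests.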

MDCK = assay: as §2; format: cell-based, Canis lupus familiaris; conditions: dog, mdck, 72 h
[12] = Cytotoxicity against HEL299 cells assessed as changes in cell morphology after 5 days by microscopic method; format: cell-based, HEL 299; conditions: human
Outline: (§4)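 Confluent HEL 299 cells in medium with 2% FCS were exposed to HCoV-229E (100 CCID50/well) together with compounds and held for 5 days at 35 °C. EC50 (CPE reduction) and MCC (minimal morphology change) were determined by microscopy. SI is MCC/EC50.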

Influenza B virus [13] = assay: Antiviral activity against Influenza B virus B/Ned/537/05 infected in MDCK cells assessed as reduction in virus-induced cytopathic effect after 3 days by microscopic method; format: functional, organism-based; conditions: B/Ned/537/05, MDCK, 72 h; outline: as §3
Human coronavirus 229E [14] = assay: Antiviral activity against Human coronavirus 229E infected in human A549 cells assessed as reduction in virus RNA level after 3 days by qRT-PCR method; format: functional; conditions: A549, 72 h
Outline: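 Confluent A549 cells were infected with HCoV-229E in 2% FCS medium with compounds present. The inoculum was removed at 1 h and compounds were kept on at 35 °C. Supernatants were harvested at day 3, lysed at 75 °C for 10 min, and viral genome copies counted by one-step qRT-PCR.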

[15] = Cytotoxicity against human A549 cells assessed as changes in cell morphology after 3 days by microscopic method; format: cell-based
Outline: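 Mock-infected A549 cells were incubated with compounds for 3 days. MCC is the concentration causing minimal change in cell morphology by microscopy.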

Human coronavirus 229E [16] = assay: Antiviral activity against Human coronavirus 229E infected in HEL299 cells assessed as reduction in virus induced cytopathic effect after 5 days by microscopic method; format: functional, organism-based; conditions: HEL 299, 120 h; outline: as §4

SMILES	EC50 (Influenza A virus [1])	CC50 at 72 h [2]	EC50 (Influenza A virus [3])	MCC at 72 h [4]	EC50 (Influenza A virus [5])	EC50 (H3N2 subtype [6])	EC50 (Influenza B virus [7])	EC50 (Influenza A virus [8])	EC50 (H3N2 subtype [9])	EC50 (Influenza B virus [10])	EC50 (Influenza B virus [11])	CC50 (MDCK)	MCC at 120 h [12]	EC50 (Influenza B virus [13])	EC90 (Human coronavirus 229E [14])	EC99 (Human coronavirus 229E [14])	MCC at 72 h [15]	EC50 (Human coronavirus 229E [16])
CC(=O)N[C@H]1[C@H](O[C@@H]2c3ccc(c(Cl)c3)Oc3cc4cc(c3O)Oc3ccc(cc3Cl)C[C@H]3NC(=O)[C@H](n5cc(COc6ccccc6)nn5)c5ccc(O)c(c5)Oc5cc(O)cc(c5)[C@H](NC3=O)C(=O)N[C@H]4C(O)N[C@H]3C(=O)N[C@H]2C(=O)N[C@@H](C(=O)O)c2cc(O)cc(O)c2-c2cc3ccc2O)O[C@H](CO)[C@@H](O)[C@@H]1O (stereo not given in full)	> 100 µM	41 µM	> 100 µM	≥ 20 µM	> 100 µM	11 µM	> 100 µM	> 100 µM	11 µM	> 100 µM	–	–	–	–	–	–	–	–
CCCCCCCCCCOCc1cn([C@H]2C(=O)N[C@@H]3Cc4ccc(c(Cl)c4)Oc4cc5cc(c4O)Oc4ccc(cc4Cl)[C@@H](O[C@@H]4O[C@H](CO)[C@@H](O)[C@H](O)[C@H]4NC(C)=O)[C@H]4NC(=O)[C@H](NC(O)[C@@H]5NC(=O)[C@@H](NC3=O)c3cc(O)cc(c3)Oc3cc2ccc3O)c2ccc(O)c(c2)-c2c(O)cc(O)cc2[C@H](C(=O)O)NC4=O)nn1 (stereo not given in full)	> 100 µM	3.7 µM	> 100 µM	4 µM	> 100 µM	> 100 µM	> 100 µM	> 100 µM	> 100 µM	> 100 µM	–	–	–	–	–	–	–	–
CCCCCCOCc1cn([C@H]2C(=O)N[C@@H]3Cc4ccc(c(Cl)c4)Oc4cc5cc(c4O)Oc4ccc(cc4Cl)[C@@H](O[C@@H]4O[C@H](CO)[C@@H](O)[C@H](O)[C@H]4NC(C)=O)[C@H]4NC(=O)[C@H](NC(O)[C@@H]5NC(=O)[C@@H](NC3=O)c3cc(O)cc(c3)Oc3cc2ccc3O)c2ccc(O)c(c2)-c2c(O)cc(O)cc2[C@H](C(=O)O)NC4=O)nn1 (stereo not given in full)	> 100 µM	53 µM	> 100 µM	≥ 20 µM	> 100 µM	15 µM	17 µM	> 100 µM	13 µM	11 µM	–	–	–	–	–	–	–	–
CC(=O)N[C@H]1[C@H](O[C@@H]2c3ccc(c(Cl)c3)Oc3cc4cc(c3O)Oc3ccc(cc3Cl)C[C@H]3NC(=O)[C@H](n5cc(CO[C@@H]6[C@H](OCc7ccccc7)[C@@H](OCc7ccccc7)[C@H](O[C@H]7[C@H](OCc8ccccc8)[C@@H](OCc8ccccc8)[C@H](Sc8ccccc8)O[C@@H]7COCc7ccccc7)O[C@@H]6COCc6ccccc6)nn5)c5ccc(O)c(c5)Oc5cc(O)cc(c5)[C@H](NC3=O)C(=O)N[C@H]4C(O)N[C@H]3C(=O)N[C@H]2C(=O)N[C@@H](C(=O)O)c2cc(O)cc(O)c2-c2cc3ccc2O)O[C@H](CO)[C@@H](O)[C@@H]1O (stereo not given in full)	7.3 µM	> 100 µM	8.9 µM	≥ 20 µM	> 100 µM	8.9 µM	6.6 µM	> 100 µM	20 µM	4 µM	–	–	–	–	–	–	–	–
CCCCCCCCCCCCCCCCOCc1cn([C@H]2C(=O)N[C@@H]3Cc4ccc(c(Cl)c4)Oc4cc5cc(c4O)Oc4ccc(cc4Cl)[C@@H](O[C@@H]4O[C@H](CO)[C@@H](O)[C@H](O)[C@H]4NC(C)=O)[C@H]4NC(=O)[C@H](NC(O)[C@@H]5NC(=O)[C@@H](NC3=O)c3cc(O)cc(c3)Oc3cc2ccc3O)c2ccc(O)c(c2)-c2c(O)cc(O)cc2[C@H](C(=O)O)NC4=O)nn1 (stereo not given in full)	1.8 µM	7.6 µM	1.8 µM	≥ 4 µM	1.6 µM	≤ 8.9 µM	1.8 µM	1.8 µM	≤ 1.6 µM	1.3 µM	–	–	–	–	–	–	–	–
CCCCCCCCOCc1cn([C@H]2C(=O)N[C@@H]3Cc4ccc(c(Cl)c4)Oc4cc5cc(c4O)Oc4ccc(cc4Cl)[C@@H](O[C@@H]4O[C@H](CO)[C@@H](O)[C@H](O)[C@H]4NC(C)=O)[C@H]4NC(=O)[C@H](NC(O)[C@@H]5NC(=O)[C@@H](NC3=O)c3cc(O)cc(c3)Oc3cc2ccc3O)c2ccc(O)c(c2)-c2c(O)cc(O)cc2[C@H](C(=O)O)NC4=O)nn1 (stereo not given in full)	1.9 µM	13 µM	1.8 µM	≥ 4 µM	> 100 µM	2.1 µM	1.8 µM	2.2 µM	1.5 µM	1.9 µM	–	–	–	–	–	–	–	–
CC(=O)N[C@H]1[C@H](O[C@@H]2c3ccc(c(Cl)c3)Oc3cc4cc(c3O)Oc3ccc(cc3Cl)C[C@H]3NC(=O)[C@H](n5cc(COC[C@H]6O[C@@H]7OC(C)(C)O[C@@H]7[C@H]7OC(C)(C)O[C@H]76)nn5)c5ccc(O)c(c5)Oc5cc(O)cc(c5)[C@H](NC3=O)C(=O)N[C@H]4C(O)N[C@H]3C(=O)N[C@H]2C(=O)N[C@@H](C(=O)O)c2cc(O)cc(O)c2-c2cc3ccc2O)O[C@H](CO)[C@@H](O)[C@@H]1O (stereo not given in full)	43 µM	> 100 µM	45 µM	≥ 100 µM	52 µM	39 µM	39 µM	47 µM	24 µM	29 µM	–	–	–	–	–	–	–	–
CC(=O)N[C@H]1[C@H](O[C@@H]2c3ccc(c(Cl)c3)Oc3cc4cc(c3O)Oc3ccc(cc3Cl)C[C@H]3NC(=O)[C@H](NS(=O)(=O)c5ccccc5)c5ccc(O)c(c5)Oc5cc(O)cc(c5)[C@H](NC3=O)C(=O)N[C@H]4C(O)N[C@H]3C(=O)N[C@H]2C(=O)N[C@@H](C(=O)O)c2cc(O)cc(O)c2-c2cc3ccc2O)O[C@H](CO)[C@@H](O)[C@@H]1O (stereo not given in full)	52 µM	–	46 µM	100 µM	16 µM	25 µM	–	27 µM	23 µM	–	21 µM	> 100 µM	≥ 20 µM	51 µM	6.8 µM	11 µM	> 50 µM	5.5 µM

Reference: ChEMBL document CHEMBL4270630
